According to ChEMBL document CHEMBL4138303, “Discovery and in Vitro Optimization of 3-Sulfamoylbenzamides as ROMK Inhibitors” (ACS Med Chem Lett, 2018):
Numbering of substitutions follows the chain as printed. Activity calls are given as the source filed them. No cut-off for these calls is given here.

Legend:
[1] = Octanol-sodium phosphate buffer partition coefficient, log D of the compound at pH 7.4 by shake flask method; type: physicochemical
[2] = molecular target: T1, ATP-sensitive inward rectifier potassium channel 1 (Homo sapiens, UniProt P48048); experiment: Inhibition of human ROMK2 expressed in HEK293 cells after 20 mins by Thallos-AM dye based fluorescence assay; type: cell-based
T1 sequence (P48048 whole entry): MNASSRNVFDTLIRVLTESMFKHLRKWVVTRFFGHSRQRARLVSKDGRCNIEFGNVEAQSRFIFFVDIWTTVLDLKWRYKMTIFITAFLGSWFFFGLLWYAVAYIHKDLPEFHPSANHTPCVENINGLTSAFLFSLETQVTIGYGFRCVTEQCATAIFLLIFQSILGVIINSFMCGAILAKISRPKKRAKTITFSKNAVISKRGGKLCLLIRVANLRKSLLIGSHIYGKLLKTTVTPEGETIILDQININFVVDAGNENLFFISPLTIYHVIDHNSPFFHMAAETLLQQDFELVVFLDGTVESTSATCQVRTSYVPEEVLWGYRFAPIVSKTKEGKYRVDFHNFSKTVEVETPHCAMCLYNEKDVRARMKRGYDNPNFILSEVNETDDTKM

[3] = Apparent intrinsic clearance in human liver microsomes; type: ADME, microsome; conditions: read-out: CLH(app)
[4] = Apparent permeability in MDCK2-LE cells; type: ADME, cell-based, Canis lupus familiaris, MDCK-II; conditions: dog
[5] = molecular target: T2, ATP-sensitive inward rectifier potassium channel 1 (Rattus norvegicus, UniProt P35560); experiment: Inhibition of rat ROMK1 expressed in HEK293 cells after 20 mins by Thallos-AM dye based fluorescence assay; type: cell-based
T2 sequence (P35560 whole entry): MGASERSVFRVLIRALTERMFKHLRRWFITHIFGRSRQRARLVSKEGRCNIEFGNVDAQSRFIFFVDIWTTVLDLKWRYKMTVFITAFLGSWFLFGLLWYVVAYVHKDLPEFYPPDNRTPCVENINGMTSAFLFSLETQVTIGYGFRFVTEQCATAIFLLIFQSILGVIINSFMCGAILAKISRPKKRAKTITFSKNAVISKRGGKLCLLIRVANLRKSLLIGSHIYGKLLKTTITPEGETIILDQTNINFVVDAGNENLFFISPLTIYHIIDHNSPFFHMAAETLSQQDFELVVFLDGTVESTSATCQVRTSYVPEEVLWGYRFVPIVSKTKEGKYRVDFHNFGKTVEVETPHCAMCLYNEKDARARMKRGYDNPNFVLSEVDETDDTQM
Method in brief: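 Thallium (Tl+) flux assay against rat ROMK1, with concentration-response testing up to 30 µM. IC50 values are geometric means of n≥3 replicates unless otherwise indicated and are also reported as pIC50±SD.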

[6] = molecular target: T1, ATP-sensitive inward rectifier potassium channel 1; experiment: Inhibition of human ROMK1 expressed in HEK293 cells at -75 mV holding potential by whole cell patch clamp method; type: cell-based
Method in brief: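 Whole-cell patch clamp on human ROMK1. IC50 comes from a global fit to a five-point concentration-response curve with n≥4 per concentration, reported with 95% CI.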

[7] = molecular target: T1, ATP-sensitive inward rectifier potassium channel 1; experiment: (§1) Inhibition of human ROMK1 expressed in HEK293 cells after 20 mins by Thallos-AM dye based fluorescence assay; type: cell-based
Method in brief: (§2)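 Tl+ flux assay on human or rat ROMK1, run as concentration-response. IC50 is the geometric mean of n≥3 replicates, also given as pIC50±SD. Rat ROMK1 testing went up to 30 µM.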

[8] = molecular target: Voltage-gated inwardly rectifying potassium channel KCNH2 (Homo sapiens, UniProt Q12809); experiment: Displacement of fluorescent-labelled dofetilide from human ERG expressed in HEK293 cell membrane homogenates; type: cell membranes
Method in brief: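 Ki from displacement of a fluorescently labelled dofetilide derivative from membrane homogenates of HEK-293 cells stably expressing hERG (Kv11.1).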

[9] = molecular target: T3, Kir2.1 (inward rectifier potassium channel 2) (Homo sapiens, UniProt P63252); experiment: Inhibition of Kir2.1 (unknown origin) expressed in CHO cells at 10 uM at -75 mV holding potential by whole cell patch clamp method relative to control; type: cell-based; conditions: CHO cells expressing Kir2.1
T3 sequence (P63252 whole entry): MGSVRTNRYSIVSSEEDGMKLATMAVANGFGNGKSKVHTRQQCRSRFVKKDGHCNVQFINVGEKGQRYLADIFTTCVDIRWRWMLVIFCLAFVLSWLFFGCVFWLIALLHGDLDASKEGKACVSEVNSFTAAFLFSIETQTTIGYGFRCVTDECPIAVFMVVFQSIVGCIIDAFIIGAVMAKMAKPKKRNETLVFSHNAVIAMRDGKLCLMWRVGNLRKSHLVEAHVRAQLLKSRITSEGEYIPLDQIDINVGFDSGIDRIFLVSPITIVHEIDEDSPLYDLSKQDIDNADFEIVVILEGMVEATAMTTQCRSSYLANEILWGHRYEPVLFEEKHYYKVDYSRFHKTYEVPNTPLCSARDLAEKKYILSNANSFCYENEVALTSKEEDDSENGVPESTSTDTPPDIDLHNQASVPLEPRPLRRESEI
Method in brief: (§3)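 Whole-cell patch-clamp recordings in CHO cells stably expressing either Kir2.1 or Kir4.1.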

[10] = molecular target: T4, ATP-sensitive inward rectifier potassium channel 10 (Homo sapiens) (UniProt P78508); experiment: Inhibition of Kir4.1 (unknown origin) expressed in CHO cells at 10 uM at -75 mV holding potential by whole cell patch clamp method relative to control; type: cell-based; method in brief: as §3
T4 sequence (whole entry): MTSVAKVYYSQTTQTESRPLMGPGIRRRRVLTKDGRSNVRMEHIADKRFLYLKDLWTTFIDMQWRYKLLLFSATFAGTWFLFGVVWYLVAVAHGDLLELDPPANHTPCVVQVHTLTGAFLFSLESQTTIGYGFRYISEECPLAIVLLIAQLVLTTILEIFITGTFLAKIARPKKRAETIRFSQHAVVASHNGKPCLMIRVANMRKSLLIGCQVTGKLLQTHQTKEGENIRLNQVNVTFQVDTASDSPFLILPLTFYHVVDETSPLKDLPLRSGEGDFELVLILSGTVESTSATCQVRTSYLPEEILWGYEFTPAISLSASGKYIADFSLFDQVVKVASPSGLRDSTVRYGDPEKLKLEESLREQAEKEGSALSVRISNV

[11] = tested on: T5, ATP-sensitive inward rectifier potassium channel 1 (Homo sapiens), P48048 [K80M]; experiment: Inhibition of human Kir1.1 K80M mutant expressed in HEK293 cells at 100 to 300 nM at -75 mV holding potential by whole cell patch clamp method; type: cell-based
T5 sequence (whole entry): T1 sequence (P48048 whole entry) with K80M
Method in brief: (§4)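 Whole-cell currents were recorded under voltage clamp in HEK293 cells transiently expressing human ROMK K80M or the human ROMK K80M/N171D double mutant.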

[12] = tested on: T6, ATP-sensitive inward rectifier potassium channel 1 (Homo sapiens), P48048 [N171D]; experiment: Inhibition of human Kir1.1 N171D mutant expressed in HEK293 cells at 100 to 300 nM at -75 mV holding potential by whole cell patch clamp method; type: cell-based; method in brief: as §4
T6 sequence (whole entry): T1 sequence (P48048 whole entry) with N171D

[13] = molecular target: T7, ATP-sensitive inward rectifier potassium channel 1 (Rattus norvegicus) (UniProt P35560); experiment: Inhibition of rat ROMK2 expressed in HEK293 cells at -75 mV holding potential by whole cell patch clamp method; type: cell-based
T7 sequence (whole entry): T2 sequence (P35560 whole entry)

[14] = molecular target: T8, ATP-sensitive inward rectifier potassium channel 1 (Homo sapiens) (UniProt P48048); experiment: as §1; type: cell-based; method in brief: as §2
T8 sequence (whole entry): T1 sequence (P48048 whole entry)

[15] = octanol/sodium phosphate buffer, read-out: logD

Sequence of Voltage-gated inwardly rectifying potassium channel KCNH2 (Q12809 whole entry): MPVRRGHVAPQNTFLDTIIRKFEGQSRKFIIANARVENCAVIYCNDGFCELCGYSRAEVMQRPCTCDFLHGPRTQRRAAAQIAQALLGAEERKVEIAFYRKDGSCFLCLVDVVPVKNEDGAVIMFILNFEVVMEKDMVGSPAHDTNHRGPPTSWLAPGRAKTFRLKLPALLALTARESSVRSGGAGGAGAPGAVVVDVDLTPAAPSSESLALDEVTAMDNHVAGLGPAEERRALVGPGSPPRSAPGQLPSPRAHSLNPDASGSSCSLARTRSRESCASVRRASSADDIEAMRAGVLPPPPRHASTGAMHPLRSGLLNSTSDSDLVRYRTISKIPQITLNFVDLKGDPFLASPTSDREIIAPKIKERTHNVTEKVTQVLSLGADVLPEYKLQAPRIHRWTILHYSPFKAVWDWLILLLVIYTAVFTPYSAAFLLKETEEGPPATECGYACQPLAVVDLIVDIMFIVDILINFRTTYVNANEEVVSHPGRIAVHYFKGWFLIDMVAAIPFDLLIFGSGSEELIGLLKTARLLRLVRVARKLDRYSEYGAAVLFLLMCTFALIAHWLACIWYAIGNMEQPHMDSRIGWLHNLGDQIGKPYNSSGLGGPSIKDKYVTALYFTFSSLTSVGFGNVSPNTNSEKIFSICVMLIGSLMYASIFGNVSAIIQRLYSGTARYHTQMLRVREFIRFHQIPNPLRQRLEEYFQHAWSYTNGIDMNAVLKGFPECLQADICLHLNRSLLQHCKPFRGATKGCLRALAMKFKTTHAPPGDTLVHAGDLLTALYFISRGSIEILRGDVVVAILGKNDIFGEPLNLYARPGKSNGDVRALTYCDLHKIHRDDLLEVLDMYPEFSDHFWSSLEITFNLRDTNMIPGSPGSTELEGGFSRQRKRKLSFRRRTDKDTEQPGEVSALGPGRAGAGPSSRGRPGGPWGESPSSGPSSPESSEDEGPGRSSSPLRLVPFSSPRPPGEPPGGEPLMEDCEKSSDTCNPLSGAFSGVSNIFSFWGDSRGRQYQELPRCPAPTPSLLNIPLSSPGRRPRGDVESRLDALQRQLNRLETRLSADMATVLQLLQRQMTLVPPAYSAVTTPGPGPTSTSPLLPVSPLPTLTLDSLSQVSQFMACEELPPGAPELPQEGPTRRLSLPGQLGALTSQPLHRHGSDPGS

SMILES | logD [1, 15] | IC50 [2] [nM] | CLint scaled [3] [mL/min/kg] | Papp ([4]; MDCK, read-out: Papp) [×10⁻⁶ cm/s] | IC50 [5] [µM] | IC50 ([7]; read-out: IC50) [nM] | Ki [8] [µM] | also measured
COc1ccc(C(=O)NC(C)c2cnn(C)n2)cc1S(=O)(=O)Nc1ccc(Cl)cc1 (single isomer, unassigned; (-)) [listing 1 of 2 here] | 2.6 | 160 | < 8 | 16 | > 30 | 391 | 28 | IC50 [6]: 61 nM
Cc1ccc(NS(=O)(=O)c2cc(C(=O)NCc3cccnc3)ccc2C)cc1 | 3 | 6500 | 120 | 15 | – | – | > 40 | inhibition at 10 µM [9]: 13%; inhibition [10]: 19%
Cc1noc(CNC(=O)c2ccc(C)c(S(=O)(=O)Nc3ccc(-c4cnco4)cc3)c2)n1 | 2.2 | 35 | 69 | 10 | – | – | > 40 | –
COc1ccc(C(=O)NC(C)c2cnn(C)n2)cc1S(=O)(=O)Nc1ccc(Cl)cc1 (single isomer, unassigned; (-)) [listing 2 of 2 here] | – | – | – | – | – | – | – | inhibition [11]: Active; inhibition [12]: Active; inhibition [13]: inactive; inhibition [14]: Dose-dependent effect
Cc1ccc(C(=O)NCc2cn(C)nn2)cc1S(=O)(=O)Nc1ccc(Cl)cc1 | 2.9 | 86 | < 9 | 19 | – | – | > 40 | –
COc1ccc(C(=O)NCc2nc(C)no2)cc1S(=O)(=O)Nc1ccc(C)cc1 | 2.3 | 1300 | 10 | 8 | – | – | > 40 | –
Cc1noc(CNC(=O)c2ccc(C)c(S(=O)(=O)Nc3ccc(-c4ccno4)cc3)c2)n1 | 2.3 | 110 | 25 | 6 | – | – | > 40 | –
O=[N+]([O-])c1ccc2nc(COCc3nc4ccc([N+](=O)[O-])cc4[nH]3)[nH]c2c1 | – | – | – | – | 0.42 | 744 | – | –
Cc1ccc(NS(=O)(=O)c2cccc(C(=O)NCc3nc(C)no3)c2)cc1 | 2.3 | 17000 | 9 | 22 | – | – | > 40 | –
COc1ccc(C(=O)NC(C)c2cnn(C)n2)cc1S(=O)(=O)Nc1ccc(Cl)cc1 (single isomer, unassigned; (+)) | – | 13000 | – | – | – | – | > 40 | logD ([1]; octanol/water): 2.7; Papp ([4]; mdck-ii): 11 ×10⁻⁶ cm/s
Cc1ccc(NS(=O)(=O)c2cc(C(=O)NCc3nc(C)no3)ccc2C)cc1 | 2.7 | 440 | 30 | 20 | – | – | > 40 | –
Cc1ccc(C(=O)NCc2cn(C)nn2)cc1S(=O)(=O)Nc1ccc(-c2ccno2)cc1 | 2.4 | 280 | < 8 | 12 | > 30 | 1040 | > 40 | IC50 [6]: 104 nM; inhibition [13]: inactive; inhibition [14]: Dose-dependent effect; IC50 ([7]; read-out: pIC50 (converted)): 1260 nM
Cc1noc(CNC(=O)c2ccc(C)c(S(=O)(=O)Nc3ccc(Cl)cc3)c2)n1 | 3 | 85 | 35 | 19 | > 30 | 777 | > 40 | IC50 [6]: 62 nM; inhibition [14]: Dose-dependent effect
